Tests used:
[1] = system: DU-145; assay: Cytotoxicity against human DU145 cells after 48 hrs by SRB assay; type: functional, cell-based; settings: Homo sapiens, DU-145, 48 h; for CC50: read-out: LC50 (the source's name)
Method in brief: (§1)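 Cells grown in RPMI 1640 with 10% FBS and penicillin/streptomycin at 37 °C and 5% CO₂, trypsinized, then seeded at 5 × 10³/well. After 18 h drug-free attachment, samples in DMSO/EtOH/PBS (0.5:0.5:99) were added for 48 h continuous exposure. Cells were fixed with cold TCA (1 h, 4 °C) and stained with SRB (10 min). Tris-solubilized stain read at 490 nm. Triplicate wells, mean ± SD; GI₅₀ derived.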

[2] = system: LNCaP; assay: Cytotoxicity against human LNcaP cells after 48 hrs by SRB assay; type: functional; settings: for CC50: read-out: LC50 (the source's name); method in brief: as §1
[3] = Cytotoxicity against human IGROV cells after 48 hrs by SRB assay; type: functional; settings: for CC50: read-out: LC50 (the source's name); method in brief: as §1
[4] = Cytotoxicity against human IGROV-ET cells after 48 hrs by SRB assay; type: functional; settings: for CC50: read-out: LC50 (the source's name); method in brief: as §1
[5] = system: SK-BR-3; assay: Cytotoxicity against human SKBR3 cells after 48 hrs by SRB assay; type: functional; settings: SK-BR-3, 48 h; for CC50: read-out: LC50 (the source's name); method in brief: as §1
[6] = system: SK-MEL-28; assay: Cytotoxicity against human SK-MEL-28 cells after 48 hrs by SRB assay; type: functional, cell-based; settings: Homo sapiens, SK-MEL-28, 48 h; for CC50: read-out: LC50 (the source's name); method in brief: as §1
[7] = system: A549; assay: Cytotoxicity against human A549 cells after 48 hrs by SRB assay; type: functional, cell-based; settings: Homo sapiens, A549, 48 h; method in brief: as §1
[8] = system: K562; assay: Cytotoxicity against human K562 cells after 48 hrs by SRB assay; type: functional; settings: K562, 48 h; for CC50: read-out: LC50 (the source's name); method in brief: as §1
[9] = system: PANC-1; assay: Cytotoxicity against human PANC1 cells after 48 hrs by SRB assay; type: functional; settings: PANC-1, 48 h; for CC50: read-out: LC50 (the source's name); method in brief: as §1
[10] = system: HT-29; assay: Cytotoxicity against human HT29 cells after 48 hrs by SRB assay; type: functional, cell-based; settings: Homo sapiens, HT-29, 48 h; for CC50: read-out: LC50 (the source's name); method in brief: as §1
[11] = system: LoVo; assay: Cytotoxicity against human LoVo cells after 48 hrs by SRB assay; type: functional; settings: for CC50: read-out: LC50 (the source's name)
[12] = system: LoVo; assay: Cytotoxicity against human doxorubicin resistant LoVo cells after 48 hrs by SRB assay; type: functional; settings: for CC50: read-out: LC50 (the source's name); method in brief: as §1
[13] = system: HeLa; assay: Cytotoxicity against human HeLa cells after 48 hrs by SRB assay; type: functional; settings: for CC50: read-out: LC50 (the source's name); method in brief: as §1
[14] = Cytotoxicity against human HeLa-APL cells after 48 hrs by SRB assay; type: functional; method in brief: as §1

C/C=C1\NC(=O)[C@H](Cc2ccccc2)NC(=O)[C@@H](C(C)C)NC(=O)[C@@H]([C@H](C)CC)NC(=O)[C@H](NC(=O)[C@H](NC(=O)[C@H](CCCNC(=O)C(F)(F)F)NC(=O)[C@H]2CCCN2C(=O)[C@H](NC(=O)[C@@H](NC(=O)[C@@H](NC(=O)[C@H](NC(=O)CC[C@@H](C)CC)C(C)C)[C@@H](C)OC(=O)C(F)(F)F)C(C)C)C(C)C)[C@H](C)CC)[C@H](C)OC(=O)[C@H](C(C)C)NC1=O
TGI [1]: 1170 nM
GI50 ([1]; read-out: GI50): 1460 nM
CC50 [1]: 931 nM
GI50 [2]: 1140 nM
TGI [2]: 1720 nM
CC50 [2]: 1330 nM
GI50 [3]: 397 nM
GI50 ([3]; read-out: GI50): 373 nM
CC50 [3]: 281 nM
GI50 [4]: 911 nM
GI50 ([4]; read-out: GI50): 770 nM
CC50 [4]: 2480 nM
TGI [5]: 322 nM
GI50 ([5]; read-out: GI50): 331 nM
CC50 [5]: 313 nM
CC50 [6]: 1140 nM
LC50 [7]: 1180 nM
TGI [7]: 1200 nM
GI50 ([7]; read-out: GI50): 1230 nM
CC50 [8]: 1710 nM
CC50 [9]: 1570 nM
GI50 [10]: 329 nM
TGI [10]: 355 nM
CC50 [10]: 381 nM
GI50 [11]: 276 nM
TGI [11]: 284 nM
CC50 [11]: 294 nM
GI50 [12]: 363 nM
TGI [12]: 396 nM
CC50 [12]: 1130 nM
GI50 [13]: 656 nM
TGI [13]: 597 nM
CC50 [13]: 543 nM
GI50 [14]: 849 nM
LC50 (concentration giving 50% net cell kill) [14]: 679 nM
TGI [14]: 778 nM

C/C=C1\NC(=O)[C@H](Cc2ccccc2Cl)NC(=O)[C@@H](C(C)C)NC(=O)[C@@H]([C@H](C)CC)NC(=O)[C@H](NC(=O)[C@H](NC(=O)[C@H](CCCN)NC(=O)[C@H]2CCCN2C(=O)[C@H](NC(=O)[C@@H](NC(=O)[C@@H](NC(=O)[C@H](NC(=O)CCCC(C)C)C(C)C)[C@@H](C)O)C(C)C)C(C)C)[C@H](C)CC)[C@H](C)OC(=O)[C@H](C(C)C)NC1=O
GI50 [1]: 391 nM
GI50 ([1]; read-out: GI50): 180 nM
CC50 [1]: 670 nM
GI50 [2]: 92.8 nM
TGI [2]: 359 nM
CC50 [2]: 832 nM
GI50 [3]: 118 nM
GI50 ([3]; read-out: GI50): 72.3 nM
CC50 [3]: 204 nM
GI50 [4]: 142 nM
GI50 ([4]; read-out: GI50): 97.3 nM
CC50 [4]: 196 nM
GI50 [5]: 56.8 nM
GI50 ([5]; read-out: GI50): 54.9 nM
CC50 [5]: 111 nM
GI50 [6]: 638 nM
GI50 ([6]; read-out: GI50): 386 nM
CC50 [6]: 1050 nM
GI50 [7]: 659 nM
LC50 [7]: 1040 nM
GI50 ([7]; read-out: GI50): 418 nM
GI50 [8]: 1850 nM
TGI [8]: 1850 nM
CC50 [8]: 1850 nM
GI50 [9]: 1510 nM
TGI [9]: 1700 nM
CC50 [9]: 1700 nM
GI50 [10]: 89 nM
TGI [10]: 113 nM
CC50 [10]: 144 nM
GI50 [11]: 43.4 nM
TGI [11]: 63.5 nM
CC50 [11]: 111 nM
GI50 [12]: 44.3 nM
TGI [12]: 46.9 nM
CC50 [12]: 85.1 nM
GI50 [13]: 274 nM
TGI [13]: 506 nM
CC50 [13]: 889 nM
GI50 [14]: 312 nM
LC50 (concentration giving 50% net cell kill) [14]: 931 nM
TGI [14]: 533 nM

C/C=C1\NC(=O)[C@H](Cc2ccccc2)NC(=O)[C@@H](C(C)C)NC(=O)[C@@H]([C@H](C)CC)NC(=O)[C@H](NC(=O)[C@H](NC(=O)[C@H](CCCN)NC(=O)[C@H]2CCCN2C(=O)[C@H](NC(=O)[C@@H](NC(=O)[C@@H](NC(=O)[C@H](NC(=O)CC[C@H](C)CC)C(C)C)[C@@H](C)O)C(C)C)C(C)C)[C@H](C)CC)[C@H](C)OC(=O)[C@H](C(C)C)NC1=O
TGI [1]: 1270 nM
GI50 ([1]; read-out: GI50): 1440 nM
CC50 [1]: 1130 nM
GI50 [2]: 1470 nM
TGI [2]: 1290 nM
CC50 [2]: 1130 nM
GI50 [3]: 776 nM
GI50 ([3]; read-out: GI50): 1520 nM
CC50 [3]: 551 nM
GI50 [4]: 920 nM
GI50 ([4]; read-out: GI50): 1900 nM
CC50 [4]: 614 nM
TGI [5]: 425 nM
GI50 ([5]; read-out: GI50): 469 nM
CC50 [5]: 383 nM
TGI [6]: 1270 nM
GI50 ([6]; read-out: GI50): 1370 nM
CC50 [6]: 1160 nM
LC50 [7]: 1360 nM
TGI [7]: 1420 nM
GI50 ([7]; read-out: GI50): 1480 nM
GI50 [8]: 2180 nM
TGI [8]: 1930 nM
CC50 [8]: 1930 nM
CC50 [9]: 1640 nM
CC50 [10]: 668 nM
GI50 [11]: 690 nM
TGI [11]: 1180 nM
CC50 [11]: 1890 nM
GI50 [12]: 690 nM
TGI [12]: 1040 nM
CC50 [12]: 1660 nM
CC50 [13]: 971 nM
GI50 [14]: 1420 nM
LC50 (concentration giving 50% net cell kill) [14]: 1240 nM
TGI [14]: 1420 nM
